Common to all, as to type: functional
The test system of assay [1] is Staphylococcus aureus. Kind of assay: Antibacterial activity against Staphylococcus aureus at 200 ug/disk after 24 hrs by disk diffusion method. As to conditions: read-out: IZ. The gist of the method:
(§1)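 Agar disc diffusion on nutrient agar with NCIM bacteria. 6 mm sterile paper discs moistened with compound in DMSO (100 or 200 μg/disc) placed on pre-inoculated plates. Incubated at 37 °C; growth-inhibition zone diameter measured after 24 h. Chloramphenicol control.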

Assay [2] is described as follows: Antioxidant activity assessed as inhibition of nitric oxide production at 100 uM. The gist of the method:
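Sodium nitroprusside ([…]) in phosphate buffer pH 7.4 incubated with 100 μM compound (dioxane/methanol) at 25 °C for 120 min; solvent-only control. Aliquots mixed 1:1 with Griess reagent (1% sulfanilamide, 0.1% N-naphthylethylenediamine, 2% phosphoric acid). Absorbance at 546 nm, triplicate.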

In assay [3] the test system is Aspergillus niger. In words: Antifungal activity against Aspergillus niger at 100 ug/disk after 48 hrs by disk diffusion method. The note with it: read-out: IZ. The method in brief:
(§2)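 Fungi from NCIM on nutrient agar plates, pre-inoculated. 6 mm paper discs carrying 100 or 200 μg compound in DMSO applied. Plates incubated at 37 °C and inhibition zone diameter measured at 48 h. Ketoconazole control.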
A general note: In agar diffusion tests the substance spreads into inoculated agar from a disc or well.

Assay [4] has as its system Fusarium solani. Kind of assay: Antifungal activity against Fusarium solani at 100 ug/disk after 48 hrs by disk diffusion method. As to conditions: read-out: IZ. The method in brief: as §2
For assay [5], the system named is Klebsiella pneumoniae. In words: Antibacterial activity against Klebsiella pneumoniae at 100 ug/disk after 24 hrs by disk diffusion method. The note with it: read-out: IZ. The method in brief: as §1
Assay [6] has as its system Fusarium solani. Kind of assay: Antifungal activity against Fusarium solani after 48 hrs by microdilution susceptibility assay. The gist of the method:
(§3)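 Fungal strains from NCIM. Microdilution: stocks at 800 μg/ml in DMSO, two-fold dilutions 400 down to 6.25 μg/ml, wells inoculated with fungal suspension, incubated 36 °C for 48 h. MIC read as lowest concentration without turbidity. Ketoconazole reference.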

The nature of assay [7]: Antioxidant activity assessed as increase in reducing power at 100 uM. The method in brief:
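Oyaizu method. Compound at 100 μM in methanol mixed with 0.2 M phosphate buffer pH 6.6 and 1% potassium ferricyanide, 50 °C for 20 min. 10% TCA added, then centrifuged 3000 rpm for 10 min. Upper layer mixed with water and 0.1% FeCl3; absorbance read at 700 nm.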

For assay [8], the system named is Aspergillus niger. In words: Antifungal activity against Aspergillus niger after 48 hrs by microdilution susceptibility assay. The method in brief: as §3
(In broth dilution the organism is exposed to a series of concentrations in liquid medium.)

The test system of assay [9] is Bacillus subtilis. Kind of assay: Antibacterial activity against Bacillus subtilis at 100 ug/disk after 24 hrs by disk diffusion method. The note with it: read-out: IZ. The gist of the method:
as §1

For assay [10], the system named is Klebsiella pneumoniae. In words: Antibacterial activity against Klebsiella pneumoniae at 200 ug/disk after 24 hrs by disk diffusion method. The note with it: read-out: IZ. The gist of the method:
as §1

In assay [11] the test system is Staphylococcus aureus. Kind of assay: Antibacterial activity against Staphylococcus aureus at 100 ug/disk after 24 hrs by disk diffusion method. The note with it: read-out: IZ. The gist of the method: as §1
The subject of assay [12] is Bacillus subtilis. In words: Antibacterial activity against Bacillus subtilis after 24 hrs by microdilution susceptibility assay. The method in brief:
(§4)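 Bacterial strains from NCIM. Broth microdilution: stocks at 800 μg/ml in DMSO, two-fold dilutions 400, 200, 100 ... 6.25 μg/ml, wells inoculated with bacterial suspension, 36 °C for 24 h. MIC = lowest concentration with no turbidity (no visible growth). Chloramphenicol as reference.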

The subject of assay [13] is Staphylococcus aureus. In words: Antibacterial activity against Staphylococcus aureus after 24 hrs by microdilution susceptibility assay. The method in brief: as §4
In assay [14] the test system is Curvularia lunata. Kind of assay: Antifungal activity against Curvularia lunata after 48 hrs by microdilution susceptibility assay. The method in brief: as §3
For assay [15], the system named is Klebsiella pneumoniae. Kind of assay: Antibacterial activity against Klebsiella pneumoniae after 24 hrs by microdilution susceptibility assay. The gist of the method:
as §4

The subject of assay [16] is Proteus vulgaris. In words: Antibacterial activity against Proteus vulgaris at 100 ug/disk after 24 hrs by disk diffusion method. As to conditions: read-out: IZ. The method in brief:
as §1

Assay [17] concerns Proteus vulgaris. In words: Antibacterial activity against Proteus vulgaris after 24 hrs by microdilution susceptibility assay. The gist of the method:
as §4

Assay [18] concerns Bacillus subtilis. In words: Antibacterial activity against Bacillus subtilis at 200 ug/disk after 24 hrs by disk diffusion method. The note with it: read-out: IZ. The method in brief:
as §1

For assay [19], the system named is Curvularia lunata. In words: Antifungal activity against Curvularia lunata at 100 ug/disk after 48 hrs by disk diffusion method. As to conditions: read-out: IZ. The method in brief: as §2
The subject of assay [20] is Radical scavenging activity. Kind of assay: Antioxidant activity assessed as DPPH radical scavenging activity at 100 uM. The gist of the method:
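Compound (100 μM) added to 100 μM DPPH in dioxane/ethanol. Kept at ambient temperature 20 min, then absorbance read at 517 nm. Percent DPPH scavenging taken from difference between test and control.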
On the technique in general: The DPPH test is a chemical assay of radical scavenging.

Assay [21] deals with Aspergillus niger. Kind of assay: Antifungal activity against Aspergillus niger at 200 ug/disk after 48 hrs by disk diffusion method. As to conditions: read-out: IZ. The method in brief: as §2
The subject of assay [22] is Curvularia lunata. Kind of assay: Antifungal activity against […] lunata at 200 ug/disk after 48 hrs by disk diffusion method. The note with it: read-out: IZ. The gist of the method: as §2
Assay [23] has as its system Fusarium solani. In words: Antifungal activity against Fusarium solani at 200 ug/disk after 48 hrs by disk diffusion method. As to conditions: read-out: IZ. The method in brief:
as §2

Assay [24] deals with Proteus vulgaris. In words: Antibacterial activity against Proteus vulgaris at 200 ug/disk after 24 hrs by disk diffusion method. As to conditions: read-out: IZ. The method in brief: as §1

≈ marks a conversion by molar mass, not a printed value.

The inhibition is the share of the control response that was lost under treatment. By MIC is commonly meant the lowest concentration that inhibits growth of the organism. Read a high MIC as a less susceptible organism. As for `O=S(=O)(CC1=NCCS1)c1c[nH]cc1S(=O)(=O)c1ccccc1`, the zone of inhibition at 200 µg/disc was determined as 30 mm in the assay on Staphylococcus aureus [1]; 25 mm in the assay on Klebsiella pneumoniae [10]; 32 mm with Bacillus subtilis [18]; 33 mm in the assay with Aspergillus niger [21]; 35 mm with Curvularia lunata [22]; 37 mm in the assay on Fusarium solani [23]. Also, in the assay with Proteus vulgaris [24], the zone of inhibition at 200 µg/disc is 28 mm. For the same molecule, the inhibition in assay [2] was determined as 34.6%; in assay [7], 32.4%; in assay [20], 33.8%. Further, the zone of inhibition at 100 µg/disc in the assay on Aspergillus niger [3] amounted to 30 mm; in the assay with Fusarium solani [4], 34 mm; in the assay on Klebsiella pneumoniae [5], 23 mm; with Bacillus subtilis [9] it was 30 mm; in the assay with Staphylococcus aureus [11], 29 mm; with Proteus vulgaris [16], 24 mm. For the same molecule, in the assay with Curvularia lunata [19], the zone of inhibition at 100 µg/disc amounted to 32 mm. Besides, the MIC in the assay with Fusarium solani [6] was determined as 100 µg/mL (≈ 270 µM); in the assay on Aspergillus niger [8], 100 µg/mL (≈ 270 µM); in the assay on Bacillus subtilis [12], 50 µg/mL (≈ 135 µM); with Staphylococcus aureus [13], 100 µg/mL (≈ 270 µM); in the assay with Curvularia lunata [14], 100 µg/mL (≈ 270 µM); against Klebsiella pneumoniae [15], 100 µg/mL (≈ 270 µM). The MIC in the assay with Proteus vulgaris [17] is 100 µg/mL (≈ 270 µM).

In the case of `O=S(=O)(CC1=NCCS1)c1c[nH]cc1S(=O)(=O)c1ccc(Cl)cc1`, the zone of inhibition at 200 µg/disc came to 34 mm with Staphylococcus aureus [1]; 29 mm in the assay on Klebsiella pneumoniae [10]; 35 mm in the assay with Bacillus subtilis [18]; 38 mm in the assay with Aspergillus niger [21]; 41 mm with Curvularia lunata [22]; 38 mm with Fusarium solani [23]. Moreover, the zone of inhibition at 200 µg/disc in the assay with Proteus vulgaris [24] worked out at 30 mm. Also, the inhibition was determined as 41.4% in assay [2], 40.4% in assay [7] and 40.5% in assay [20]. Besides, the zone of inhibition at 100 µg/disc in the assay on Aspergillus niger [3] turned out to be 34 mm; with Fusarium solani [4], 35 mm; in the assay with Klebsiella pneumoniae [5], 27 mm; in the assay with Bacillus subtilis [9] it was 33 mm; in the assay on Staphylococcus aureus [11] it was 32 mm; in the assay on Proteus vulgaris [16] it was 29 mm. The zone of inhibition at 100 µg/disc with Curvularia lunata [19] amounted to 36 mm. For the same molecule, the MIC amounted to 50 µg/mL (≈ 123 µM) in the assay with Fusarium solani [6]; 25 µg/mL (≈ 61.7 µM) with Aspergillus niger [8]; 12.5 µg/mL (≈ 30.9 µM) with Bacillus subtilis [12]; 25 µg/mL (≈ 61.7 µM) in the assay with Staphylococcus aureus [13]; 12.5 µg/mL (≈ 30.9 µM) against Curvularia lunata [14]; 50 µg/mL (≈ 123 µM) in the assay with Klebsiella pneumoniae [15]. In the assay with Proteus vulgaris [17], this molecule showed an MIC of 50 µg/mL (≈ 123 µM).

As to `O=C(N[C@H](CO)[C@H](O)c1ccc([N+](=O)[O-])cc1)C(Cl)Cl` [CHLORAMPHENICOL], the zone of inhibition at 200 µg/disc with Staphylococcus aureus [1] came to 41 mm; with Klebsiella pneumoniae [10], 42 mm; in the assay on Bacillus subtilis [18], 44 mm; in the assay with Proteus vulgaris [24], 45 mm. In addition, the zone of inhibition at 100 µg/disc worked out at 37 mm in the assay on Klebsiella pneumoniae [5], 38 mm in the assay on Bacillus subtilis [9], 35 mm in the assay with Staphylococcus aureus [11] and 42 mm with Proteus vulgaris [16]. Moreover, the MIC in the assay on Bacillus subtilis [12] is 6.25 µg/mL (≈ 19.3 µM); against Staphylococcus aureus [13], 6.25 µg/mL (≈ 19.3 µM); with Klebsiella pneumoniae [15] it was 6.25 µg/mL (≈ 19.3 µM); in the assay on Proteus vulgaris [17] it was 12.5 µg/mL (≈ 38.7 µM).

On to `CC(=O)N1CCN(c2ccc(OCC3COC(Cn4ccnc4)(c4ccc(Cl)cc4Cl)O3)cc2)CC1` (stereo unspecified) [KETOCONAZOLE], for which the zone of inhibition at 100 µg/disc is 36 mm with Aspergillus niger [3], 38 mm with Fusarium solani [4] and 41 mm in the assay with Curvularia lunata [19]. Besides, the values for the MIC against Fusarium solani [6], against Aspergillus niger [8] and against Curvularia lunata [14] were 12.5 µg/mL (≈ 23.5 µM), 6.25 µg/mL (≈ 11.8 µM) and 6.25 µg/mL (≈ 11.8 µM), respectively. The values for the zone of inhibition at 200 µg/disc with Aspergillus niger [21], with Curvularia lunata [22] and with Fusarium solani [23] were 39 mm, 44 mm and 42 mm, respectively.

Turning to `Cc1ccc(S(=O)(=O)c2c[nH]cc2S(=O)(=O)CC2=NCCS2)cc1`, the zone of inhibition at 200 µg/disc in the assay with Staphylococcus aureus [1] stood at 26 mm; in the assay with Klebsiella pneumoniae [10], 21 mm; in the assay on Bacillus subtilis [18], 24 mm; in the assay on Aspergillus niger [21], 35 mm; in the assay with Curvularia lunata [22] it was 32 mm; with Fusarium solani [23], 31 mm. In addition, the zone of inhibition at 200 µg/disc in the assay with Proteus vulgaris [24] amounted to 19 mm. Besides, the values for the inhibition in assay [2], in assay [7] and in [20] were 23.7%, 22.9% and 23.2%, respectively. Moreover, the zone of inhibition at 100 µg/disc in the assay on Aspergillus niger [3] was determined as 31 mm; in the assay with Fusarium solani [4], 29 mm; in the assay with Klebsiella pneumoniae [5], 20 mm; with Bacillus subtilis [9], 22 mm; in the assay with Staphylococcus aureus [11] it was 23 mm; with Proteus vulgaris [16] it was 17 mm. In addition, in the assay with Curvularia lunata [19], the zone of inhibition at 100 µg/disc is 28 mm.

The values above are taken from ChEMBL document CHEMBL1177891, “Synthesis and bioassay of pyrrolyl oxazolines and thiazolines” (2010).
